Measured values published in ChEMBL document CHEMBL1157319, “Altenuene derivatives from an unidentified freshwater fungus in the family Tubeufiaceae” (2006).
Calls of active or inactive are those of the source. The rule behind the calls is not given here.

tested on: Fusarium verticillioides; experiment: Antifungal activity against Fusarium verticillioides NRRL 25457 at 200 ug/disk by disk diffusion method; assay type: functional, organism-based; settings: not given

SMILES | Activity
COc1cc(O)c2c(c1)[C@H]1C[C@H](O)[C@@H](O)C[C@]1(C)OC2=O | inactive
COc1cc(O)c2c(c1)[C@H]1C[C@@H](O)[C@@H](O)C[C@]1(C)OC2=O [DIHYDROALTENUENE A] | inactive
COc1cc(O)c2c(c1)C1=CC(=O)[C@H](O)C[C@]1(C)OC2=O [DEHYDROALTENUENE A] | inactive
COc1cc(O)c2c(c1)C1=CC(=O)[C@@H](O)C[C@]1(C)OC2=O [DEHYDROALTENUENE B] | inactive

tested on: Bacillus subtilis; experiment: Antibacterial activity against Bacillus subtilis ATCC 6051 at 100 ug/disk by disk diffusion method; assay type: functional; settings: not given
Procedure, shortened: (§1)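 Paper disks each loaded with 100 µg of test material; gentamicin sulfate at 25 µg/disk served as the positive standard. Read-out was the diameter of the inhibition zone in mm. The same panel also included Escherichia coli ATCC 25922.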

SMILES | Activity
COc1cc(O)c2c(c1)[C@H]1C[C@H](O)[C@@H](O)C[C@]1(C)OC2=O | inactive
COc1cc(O)c2c(c1)C1=C[C@@H](O)[C@@H](O)C[C@]1(C)OC2=O | inactive

same assay, conditions: read-out: IZ

SMILES | zone of inhibition at 100 µg/disc [mm]
COc1cc(O)c2c(c1)[C@H]1C[C@@H](O)[C@@H](O)C[C@]1(C)OC2=O [DIHYDROALTENUENE A] | 50
COc1cc(O)c2c(c1)C1=C[C@H](O)[C@@H](O)C[C@]1(C)OC2=O [ALTENUENE] | 20
COc1cc(O)c2c(c1)C1=CC(=O)[C@H](O)C[C@]1(C)OC2=O [DEHYDROALTENUENE A] | 13
COc1cc(O)c2c(c1)C1=CC(=O)[C@@H](O)C[C@]1(C)OC2=O [DEHYDROALTENUENE B] | 20
COc1cc(O)c2c(c1)C1=C[C@@H](O)[C@H](O)C[C@]1(C)OC2=O [ISOALTENUENE] | 30

tested on: Staphylococcus aureus; experiment: Antibacterial activity against Staphylococcus aureus ATCC 29213 at 100 ug/disk by disk diffusion method; assay type: functional; settings: not given; procedure, shortened: as §1

SMILES | Activity
COc1cc(O)c2c(c1)[C@H]1C[C@H](O)[C@@H](O)C[C@]1(C)OC2=O | inactive

same assay, conditions: read-out: IZ

SMILES | zone of inhibition at 100 µg/disc [mm]
COc1cc(O)c2c(c1)[C@H]1C[C@@H](O)[C@@H](O)C[C@]1(C)OC2=O [DIHYDROALTENUENE A] | 14
COc1cc(O)c2c(c1)C1=C[C@H](O)[C@@H](O)C[C@]1(C)OC2=O [ALTENUENE] | 18
COc1cc(O)c2c(c1)C1=CC(=O)[C@@H](O)C[C@]1(C)OC2=O [DEHYDROALTENUENE B] | 14

tested on: Candida albicans; experiment: Antifungal activity against Candida albicans ATCC 14053 at 200 ug/disk by disk diffusion method; assay type: functional, organism-based; settings: not given

SMILES | Activity
COc1cc(O)c2c(c1)[C@H]1C[C@H](O)[C@@H](O)C[C@]1(C)OC2=O | inactive
COc1cc(O)c2c(c1)[C@H]1C[C@@H](O)[C@@H](O)C[C@]1(C)OC2=O [DIHYDROALTENUENE A] | inactive
COc1cc(O)c2c(c1)C1=CC(=O)[C@H](O)C[C@]1(C)OC2=O [DEHYDROALTENUENE A] | inactive
COc1cc(O)c2c(c1)C1=CC(=O)[C@@H](O)C[C@]1(C)OC2=O [DEHYDROALTENUENE B] | inactive

tested on: Aspergillus flavus; experiment: Antifungal activity against Aspergillus flavus NRRL 6541 at 200 ug/disk by disk diffusion method; assay type: functional, organism-based; settings: not given

SMILES | Activity
COc1cc(O)c2c(c1)[C@H]1C[C@H](O)[C@@H](O)C[C@]1(C)OC2=O | inactive
COc1cc(O)c2c(c1)[C@H]1C[C@@H](O)[C@@H](O)C[C@]1(C)OC2=O [DIHYDROALTENUENE A] | inactive
COc1cc(O)c2c(c1)C1=CC(=O)[C@H](O)C[C@]1(C)OC2=O [DEHYDROALTENUENE A] | inactive
COc1cc(O)c2c(c1)C1=CC(=O)[C@@H](O)C[C@]1(C)OC2=O [DEHYDROALTENUENE B] | inactive
